ChEMBL document CHEMBL4177577, “Lipophilic methylene violet analogues as modulators of mitochondrial function and dysfunction” (Bioorg Med Chem, 2017)
The source made the active and inactive calls. No cut-off for these calls is given here.

Experiments:
[1] = Cytotoxicity in human Friedreich's ataxia lymphocytes assessed as reduction in cell viability at 2.5 uM incubated for 48 hrs by Live/Dead cell viability assay; type: cell-based; settings: friedreich's ataxia lymphocyte
Procedure, shortened: (§1)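 FRDA lymphocytes (5×10^5 cells/mL) were kept in glucose-free medium (25 mM galactose) with compound at 37 °C and 5% CO₂ for 24 or 48 h. Cells were washed, stained with 0.1 μM calcein AM (live) and 0.2 μM EthD-1 (dead) for 15 min at 37 °C and analysed by flow cytometry (10,000 events). Duplicates were run in two independent runs.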

[2] = tested on: Friedreich's ataxia lymphocyte; test: Inhibition of ROS generation in human Friedreich's ataxia lymphocytes at 250 and 2500 nM incubated for 16 hrs by DCFH-DA staining based FACS method; type: functional, cell-based
Procedure, shortened: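 FRDA lymphocytes (GM15850; 5×10^5 cells/mL) were pretreated with compound for 16 h at 37 °C, then exposed to 5 mM diethyl maleate for 80 min to deplete glutathione. Cells were loaded with 10 μM DCFH-DA in PBS with 20 mM glucose for 25 min at 37 °C and DCF was read by flow cytometry (10,000 events). Median fluorescence is given as % of the DEM-treated control; duplicates in two runs.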

[3] = tested on: Friedreich's ataxia lymphocyte; test: Cytoprotection against rotenone-induced cytotoxicity in human Friedreich's ataxia lymphocytes assessed as increase in cell viability at 0.25 and 2.5 uM pre-incubated for 12 hrs in glucose-free media followed by rotenone challenge for 24 hrs by Live/Dead cell viability assay; type: functional, cell-based
Procedure, shortened: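 FRDA lymphocytes (5×10^5 cells/mL) in glucose-free medium with 25 mM galactose were pretreated with compounds at 37 °C, then exposed to 50 nM rotenone for 24 h. Cells were stained with 0.1 μM calcein AM and 0.2 μM EthD-1 for 15 min at 37 °C and run on flow cytometry (10,000 events). Live cells are given as % of control; two independent runs in duplicate.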

[4] = tested on: Friedreich's ataxia lymphocyte; test: Effect on ATP level in human Friedreich's ataxia lymphocytes at 100 nM incubated for 24 hrs by luminescence based assay; type: functional, cell-based
Procedure, shortened: (§2)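 Lymphocytes (2×10^5 cells/mL) were treated with compound at final 0.1, 0.5 or 5 μM (DMSO <0.5%) in glucose-free medium (25 mM galactose) for 24 h at 37 °C. Total intracellular ATP was read by a bioluminescence kit and given as % of untreated control. Data are the mean of at least three independent experiments.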

[5] = Induction of mitochondrial membrane potential preservation in human Friedreich's ataxia lymphocytes assessed as JC1 dye monomer level at 5 uM pre-incubated for 16 hrs by JC1 staining based assay (reference value: 10.1%)
[6] = Induction of mitochondrial membrane potential preservation in human Friedreich's ataxia lymphocytes assessed as JC1 dye aggregates level at 5 uM pre-incubated for 16 hrs by JC1 staining based assay (reference value: 69.8%)
[7] = tested on: Friedreich's ataxia fibroblast (Homo sapiens); test: Cytoprotection against buthionine sulfoximine-induced cytotoxicity in human Friedreich's ataxia fibroblasts assessed as increase in cell viability at 25 to 1000 nM pre-incubated before buthionine sulfoximine challenge for 48 hrs by Live/Dead cell viability assay
Bos taurus = species on record: Bos taurus; test: Effect on NADH-ubiquinone oxidoreductase in bovine heart submitochondrial particles assessed as induction of electron flow from complex-1 by measuring NADH oxidation at 5 uM in presence of 50 nM rotenone using NADH and coenzyme Q1 by spectrophotomery
Procedure, shortened: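 Submitochondrial particles (30 μg/mL) were preincubated 5 min at 30 °C with compound in 50 mM phosphate buffer, pH 7.4, with 0.25 M sucrose, 1 mM MgCl₂, 2 μM antimycin A and 2 mM KCN. The reaction was started with 75 μM NADH plus 15 μM coenzyme Q₁, and NADH loss was followed at 340 nm. Values are the mean of two independent experiments in duplicate.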

[8] = Cytotoxicity in human Friedreich's ataxia lymphocytes assessed as reduction in cell viability at 2.5 uM incubated for 24 hrs by Live/Dead cell viability assay; type: cell-based; settings: friedreich's ataxia lymphocyte; procedure, shortened: as §1
[9] = tested on: Friedreich's ataxia lymphocyte; test: Increase in ATP level in human Friedreich's ataxia lymphocytes at 0.1 uM incubated for 24 hrs by luminescence based assay; type: functional, cell-based; procedure, shortened: as §2
[10] = tested on: Friedreich's ataxia lymphocyte; test: Increase in ATP level in human Friedreich's ataxia lymphocytes at 0.5 uM incubated for 24 hrs by luminescence based assay; type: functional, cell-based; procedure, shortened: as §2
[11] = Reduction in ATP level in human Friedreich's ataxia lymphocytes at 5 uM incubated for 24 hrs by luminescence based assay; type: ADME, cell-based; settings: friedreich's ataxia lymphocyte; procedure, shortened: as §2
[12] = tested on: Friedreich's ataxia lymphocyte; test: Effect on ATP level in human Friedreich's ataxia lymphocytes at 100 to 5000 nM incubated for 24 hrs by luminescence based assay; type: functional, cell-based; procedure, shortened: as §2

Activity (Bos taurus) | SMILES | Activity [1] | ROS generation inhibition (qualitative) [2] | Activity [3] | Activity [4] | Activity [5] [%] | Activity [6] [%] | Activity [7] | Activity [8] | Activity [9] | Activity [10] | Activity [11] | Activity [12]
– | CCCCN(CCCC)c1ccc2nc3ccc(=O)cc-3sc2c1 | Toxic | Active | Active | inactive | 25.6 | 74.2 | Dose-dependent effect | – | – | – | – | –
Active | CN(C)c1ccc2nc3ccc(=[N+](C)C)cc-3sc2c1 | – | – | Active | inactive | – | – | – | – | – | – | – | –
– | CCCCCCCCCCCCCCCN(C)c1ccc2nc3ccc(=O)cc-3sc2c1 | Non-Toxic | Dose-dependent effect | Active | – | 14.7 | 85.2 | Dose-dependent effect | Non-Toxic | Active | Active | Toxic | –
– | CCCCCCCCCCCCCCCN(CCCCCCCCCCCCCCC)c1ccc2nc3ccc(=O)cc-3sc2c1 | Non-Toxic | Active | Active | – | 11.7 | 88.2 | Dose-dependent effect | Non-Toxic | – | – | – | inactive
Active | CN(C)c1ccc(C(=C2C=CC(=[N+](C)C)C=C2)c2ccc(N(C)C)cc2)cc1.[Cl-] [GENTIAN VIOLET] | – | Active | Active | inactive | 27.3 | 72.6 | – | – | – | – | – | –
– | CCCCCCCCCCN(CCCCCCCCCC)c1ccc2nc3ccc(=O)cc-3sc2c1 | Non-Toxic | Active | Active | – | 14.3 | 85.7 | Dose-dependent effect | Non-Toxic | – | – | – | inactive
– | CN(C)c1ccc2nc3ccc(N(C)C)cc3[s+]c2c1.[Cl-] [METHYLENE BLUE ANHYDROUS] | Toxic | – | – | – | 58.1 | 41.7 | – | Toxic | – | – | – | –
Active | CCCCCCCCCCCCCCCN(CCCC)c1ccc2nc3ccc(=O)cc-3sc2c1 | Non-Toxic | Dose-dependent effect | Active | – | 10.6 | 89.3 | Dose-dependent effect | Non-Toxic | Active | Active | Toxic | –
